Compounds with a hit are over-represented: about 1.3% of the library has one in this group of screens.
LANA DNA inh: inhibitors of KSHV LANA C-terminal domain DNA binding; 340,000 tested, 0.078% active; inhibition, % at 9 µM; MBP-C-LANA/FAM-LBS DNA binding, fluorescence polarization;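 active means highest replicate inhibition at or above 60% at 9 µM, even if other replicates fall short; inactive means all replicates below 60% inhibition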;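 further: 0% = neutral control wells and 100% = 4 µM acridine orange control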
GRK2 aptamer HTS: blocks RNA aptamer binding to human GRK2; 330,000 tested, 0.59% active; inhibition of aptamer binding, % at 10 µM; AID 488847; P25098; bead flow cytometry, FAM-aptamer displacement from GRK2;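 active means inhibition of aptamer binding above 40%, roughly 3 SD of noise, on plates passing a quality check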;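 further: median bead fluorescence of bound FAM aptamer so fluorescent compounds give negative values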
T cell HTS: T cell immune modulators affecting CD8 T cell-vesicle binding; response (vesicle binding), % at 7 µM; AID 2052; 330,000 tested, 0.068% active; 2C CD8+ T cell-vesicle binding, flow cytometry; stronger effect = lower value;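 active means response, share of CD8 T cells binding vesicles, and their 90th percentile fluorescence all below set limits, cut at about 80% in these data, passing the limit was not always enough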;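 further: values below 100% mean blocked vesicle binding to the CD8+ T cells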
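Material: murine 2C transgenic CD8+ T lymphocytes / Also added: QL9-peptide-loaded Drosophila micro-vesicles bearing Ld, ICAM-1 and B7-1 / Schedule: binding step 1.5 h, 37 °C, antibody labelling 20 min, ice / Signal: flow cytometry, PE anti-B7-1 (FL2) versus Alexa647 anti-CD8 (FL8), PFA-fixed / Evaluation: percent CD8+ FL2 mean versus row control / Benchmarks: naked versus QL9-loaded vesicles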
MEX-5 binding: C. elegans MEX-5 TCR-2 RNA binding activity. Q9XUB2. MEX-5/FITC-TCR2 RNA binding, fluorescence polarization; stronger effect = lower value. activity score (negative = inhibition of binding), % at 10 µM. 300,000 tested, 0.38% active. AID 1832;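 active means inhibition past about -25% in most replicates, and total fluorescence under double the plate's negative control median, limit read from the data; inconclusive means replicates evenly split on the limit, or fluorescence at least double controls; inactive means too little inhibition in most replicates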;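 further: 0% = DMSO and -100% = 5 µM competing unlabeled TCR2 RNA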
Target sequence (Q9XUB2 whole entry, looked up): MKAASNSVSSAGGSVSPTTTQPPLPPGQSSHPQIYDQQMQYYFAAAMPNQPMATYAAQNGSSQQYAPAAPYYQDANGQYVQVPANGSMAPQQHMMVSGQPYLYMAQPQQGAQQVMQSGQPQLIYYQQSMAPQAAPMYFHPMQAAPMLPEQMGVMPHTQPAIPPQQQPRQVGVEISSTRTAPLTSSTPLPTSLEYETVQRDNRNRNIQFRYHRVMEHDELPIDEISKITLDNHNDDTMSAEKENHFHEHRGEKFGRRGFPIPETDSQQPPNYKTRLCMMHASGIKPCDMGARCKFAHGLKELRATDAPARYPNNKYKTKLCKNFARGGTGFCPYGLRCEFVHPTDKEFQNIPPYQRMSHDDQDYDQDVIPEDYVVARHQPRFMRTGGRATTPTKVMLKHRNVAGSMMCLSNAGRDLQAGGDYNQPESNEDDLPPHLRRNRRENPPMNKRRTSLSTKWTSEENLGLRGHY
Keap1 Nrf2 FP: inhibitors of human Keap1-Nrf2 protein-protein interaction; Q14145; Keap1 Kelch-Nrf2 peptide fluorescence polarization, 1536-well; inhibition, % at 9.4 µM; 340,000 tested, 0.15% active; in the data active means inhibition above about 12%; inconclusive means no clear call, values can overlap the other calls; inactive means below about 7.3%;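 further: human Keap1 Kelch domain with fluorescein labeled Nrf2 9mer peptide probe; 0% = neutral control wells and 100% = peptide positive control; higher means more block of Keap1 binding to Nrf2 peptide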
EBV gp42 block: inhibitors of Epstein-Barr virus glycoprotein 42; Q1HVG2; Fluorescence polarization binding assay, mP read-out; inhibition, % (tested at 21.74 µM); 220,000 tested, 0.42% active; AID 1085; in the data active means inhibition above about 50%
Target sequence (Q1HVG2 whole entry, looked up): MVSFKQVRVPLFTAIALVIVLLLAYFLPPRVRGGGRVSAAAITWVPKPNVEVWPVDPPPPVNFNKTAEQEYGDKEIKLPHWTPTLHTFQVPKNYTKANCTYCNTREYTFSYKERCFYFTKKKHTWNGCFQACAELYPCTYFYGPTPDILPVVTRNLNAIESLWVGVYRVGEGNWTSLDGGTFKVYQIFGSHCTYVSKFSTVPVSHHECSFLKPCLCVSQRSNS
GRK2 inh confirm: confirmation of human GRK2 inhibitors displacing RNA aptamer; aptamer displacement, % at 10 µM; 2,000 tested, 4% active; shares compounds with GRK2 aptamer HTS; AID 504451; bead-bound GRK2, FAM-aptamer displacement, flow cytometry;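 active means aptamer displacement above 40%, near three times the noise of non-fluorescent compounds, on plates passing quality checks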;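 further: negative values mostly reflect intrinsic compound fluorescence rather than true enhancement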
Aptamer quench SP: quenches fluorescent RNA aptamer, GRK2 hit artifact; fluorescence response (% of DMSO), % at 10 µM; AID 504580; Carboxyfluorescein RNA aptamer on beads, flow cytometry quenching; stronger effect = lower value; shares compounds with GRK2 aptamer HTS; 2,000 tested, under 10 active;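 active means compounds that quench the bead-bound fluorescent RNA probe, cutting fluorescence to under half of the solvent control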;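 further: counterscreen run without GRK2 so only probe quenching by compound is measured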
GRK2 CP2: confirmation of human GRK2 inhibitors binding RNA aptamer site; shares compounds with GRK2 aptamer HTS; bead-bound GRK2, FAM-aptamer displacement, flow cytometry; inhibition of aptamer binding, % at 10 µM; 360 tested, under 10 active; AID 504782;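 active means inhibition of aptamer binding above 40%, about triple the noise seen with nonglowing compounds, on plates passing quality control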;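 further: negative values mostly come from compounds that fluoresce themselves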
FAM quench CP2: counter-screen for GRK2 binding hits: quenchers of fluorescent RNA aptamer | carboxyfluorescein RNA aptamer beads, flow cytometry quenching; stronger effect = lower value | fluorescence response vs DMSO, % at 10 µM | shares compounds with GRK2 aptamer HTS | 360 tested, under 10 active;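 active means response vs DMSO under 50%, meaning signal dropped by over half, treated as fluorescence quencher; inconclusive means no clear call, values can overlap the other calls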;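 further: labelled aptamer on streptavidin beads without GRK2 as a quench counter-screen; 100% = bead fluorescence of DMSO wells and lower means quenching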
An asterisk follows results filed as active.

N#Cc1ccc(/C=C/C(=O)c2ccccc2)cc1 was read as LANA DNA inh 0.4, GRK2 aptamer HTS 51.0*, T cell HTS 65.9, MEX-5 binding -1.7, Keap1 Nrf2 FP -1.2, EBV gp42 block -4.8, GRK2 inh confirm 1.7 and Aptamer quench SP 96.6.
Screening CC(C)(C)c1ccc(C(=O)Nc2ccc(S(N)(=O)=O)cc2)cc1 returned LANA DNA inh 2.6, GRK2 aptamer HTS 0.0, T cell HTS 91.6, MEX-5 binding -2.5, Keap1 Nrf2 FP -1.5 and EBV gp42 block -8.9.
`Cc1cc(C)cc(NC(=O)C2CCCN2S(=O)(=O)c2ccc3c(c2)C(C)(C)C(=O)N3C)c1` (stereo unspecified) gave LANA DNA inh -0.5, GRK2 aptamer HTS 2.0, T cell HTS 231.0, MEX-5 binding -0.1 and Keap1 Nrf2 FP -10.1.
Screening CCC(C)(C)n1nnnc1C(c1ccc2ncccc2c1)N1CCN(c2nc3ccccc3s2)CC1 (stereo unspecified) returned LANA DNA inh -0.3, GRK2 aptamer HTS 25.0, T cell HTS 481.5, MEX-5 binding 0.2, Keap1 Nrf2 FP 3.5, EBV gp42 block 3.1, GRK2 inh confirm 2.7 and Aptamer quench SP 74.8.
Screening O=C(C[n+]1cccc(C(=O)N/N=C/c2ccc(Br)cc2)c1)c1ccccc1 returned LANA DNA inh 1.4, GRK2 aptamer HTS 89.0*, T cell HTS 446.7, Keap1 Nrf2 FP -1.2, GRK2 inh confirm -4.3 and Aptamer quench SP 101.9.
CS(=O)(=O)NN1C(=O)c2ccccc2NC1c1cccc(O)c1 (stereo unspecified) was read as LANA DNA inh -1.6, GRK2 aptamer HTS 0.0, T cell HTS 231.2, MEX-5 binding -2.0, Keap1 Nrf2 FP -7.3 and EBV gp42 block 0.1.
`CN(C)CCNc1c2c(nc3ccccc13)CCC2` gave LANA DNA inh -0.4, GRK2 aptamer HTS 0.0, T cell HTS 487.9, MEX-5 binding -0.6, Keap1 Nrf2 FP -2.6, GRK2 CP2 4.4 and FAM quench CP2 100.0.
`NS(=O)(=O)c1cccc(C(=O)NC2CCSc3ccccc32)c1` (stereo unspecified) gave LANA DNA inh -0.3, GRK2 aptamer HTS 0.0, T cell HTS 248.1, MEX-5 binding -1.8 and Keap1 Nrf2 FP -1.3.
For CC(=NC1CC1)c1c(-c2ccccc2)[nH]n(-c2nc3ccccc3s2)c1=O the results were LANA DNA inh 2.1, GRK2 aptamer HTS 0.0, T cell HTS 210.5, MEX-5 binding 0.2, Keap1 Nrf2 FP -1.3 and EBV gp42 block -5.5.
Screening CCN(CC)CCCN=C1N[C@@H](c2cccc(F)c2)C(C(=O)OC)=C(C)N1Cc1ccccc1 returned LANA DNA inh -0.5, GRK2 aptamer HTS 51.0*, T cell HTS 224.3, Keap1 Nrf2 FP -6.9, GRK2 CP2 0.7 and FAM quench CP2 100.0.
For CC(C)CNC(=S)N1CCN(c2nc3ccccc3s2)CC1 the results were LANA DNA inh 0.5, GRK2 aptamer HTS 42.0*, T cell HTS 621.1, MEX-5 binding 0.9, Keap1 Nrf2 FP -3.2, EBV gp42 block -3.5, GRK2 inh confirm 0.3 and Aptamer quench SP 98.0.
`CC(=O)Oc1ccc2ccc(=O)oc2c1` gave LANA DNA inh 0.4, GRK2 aptamer HTS 80.0*, T cell HTS 239.0, MEX-5 binding 0.2, Keap1 Nrf2 FP -3.6, EBV gp42 block -13.7, GRK2 inh confirm -1.5 and Aptamer quench SP 99.5.
For COC(=O)c1[nH]c2c(c1C)C(=O)CCC2 the results were LANA DNA inh -1.0, GRK2 aptamer HTS 19.0, T cell HTS 398.5, MEX-5 binding 1.5, Keap1 Nrf2 FP -2.8, EBV gp42 block -14.7, GRK2 inh confirm 0.8 and Aptamer quench SP 92.8.
For Cc1ccc(S(=O)(=O)c2nc(S(C)(=O)=O)sc2N2CCC3(CC2)OCCO3)cc1 the results were LANA DNA inh 0.5, GRK2 aptamer HTS 52.0*, T cell HTS 467.9, MEX-5 binding -1.2, Keap1 Nrf2 FP -1.0, GRK2 CP2 -0.9 and FAM quench CP2 100.0.
`Cc1cc2nc(N3C(=O)CNC3=S)sc2cc1C` gave LANA DNA inh 0.8, GRK2 aptamer HTS 75.0*, T cell HTS 139.7, MEX-5 binding -6.6, Keap1 Nrf2 FP 0.2, EBV gp42 block -9.2, GRK2 inh confirm -1.3 and Aptamer quench SP 97.0.
Screening O=C(CN1C(=O)NC2(CCCCC2)C1=O)NCCc1ccc(Cl)cc1Cl returned LANA DNA inh 0.8, GRK2 aptamer HTS 3.0, T cell HTS 350.5 and Keap1 Nrf2 FP 4.0.
`O=C(CCN1CCCCC1)N1CCc2c([nH]c3ccccc23)C1c1cccnc1` (stereo unspecified) gave LANA DNA inh -1.3, Keap1 Nrf2 FP -3.4, GRK2 inh confirm -3.0 and Aptamer quench SP 105.2.
Screening COc1ccc(N(CC(=O)NCc2ccc(Cl)cc2)S(=O)(=O)c2ccccc2[N+](=O)[O-])c(OC)c1 returned LANA DNA inh 0.2, GRK2 aptamer HTS 0.0, T cell HTS 187.0, MEX-5 binding 0.5, Keap1 Nrf2 FP -3.6 and EBV gp42 block 16.3.
For Cc1ccccc1OCCC(=O)N(CC(=O)Nc1ccccc1C(F)(F)F)Cc1ccco1 the results were LANA DNA inh 3.3, GRK2 aptamer HTS 1.0, T cell HTS 260.7, MEX-5 binding -2.0 and Keap1 Nrf2 FP -7.7.
Cc1sc2ncnc(NCCCO)c2c1C was read as LANA DNA inh -0.6, GRK2 aptamer HTS 29.0, T cell HTS 278.2, MEX-5 binding -0.7, Keap1 Nrf2 FP 4.7, EBV gp42 block 0.0, GRK2 inh confirm -2.3 and Aptamer quench SP 102.9.
CSc1ccc(C(=O)C2CCCN(C(=O)CCCn3cncn3)C2)cc1 (stereo unspecified) was read as LANA DNA inh 0.5, GRK2 aptamer HTS 76.0*, T cell HTS 475.0, MEX-5 binding 2.7, Keap1 Nrf2 FP 3.4, EBV gp42 block 6.0, GRK2 inh confirm 5.7 and Aptamer quench SP 96.2.
Screening Cn1c(=S)n(CCC(=O)O)c2ccccc21 returned LANA DNA inh -0.2, GRK2 aptamer HTS 15.0, T cell HTS 624.0, MEX-5 binding 0.2, Keap1 Nrf2 FP 2.6, EBV gp42 block -10.8, GRK2 inh confirm -1.2 and Aptamer quench SP 97.5.
N=C1/C(=C\c2ccc(-c3cccc(Cl)c3)o2)C(=O)N=C2SC=C(c3ccccc3)N12 was read as LANA DNA inh 1.3, GRK2 aptamer HTS 0.0, T cell HTS 347.5, MEX-5 binding -0.6, Keap1 Nrf2 FP -2.8 and EBV gp42 block -20.3.

Screening data from PubChem BioAssay.
